pIC50: −log10 of the molar value. “And” between values parts separate entries of the source, which are not always exact repeats. Equal entries are not always repeated. The source made the active and inactive calls. The rule behind the calls is not given here.
Experiments:
Histone deacetylase 4 [1] = target: T1, Histone deacetylase 4 (Homo sapiens, UniProt P56524); test: Inhibition of human recombinant HDAC4 at 1 uM after 30 mins by fluorescence assay
Summary of the method: (§1)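 Human recombinant HDAC isozyme with fluorogenic kit substrate, incubated with inhibitor 30 min at 37 °C. Deacetylation stopped by developer containing trichostatin A (1 μM final), then 15 min at room temperature. Fluorescence read at excitation 360 nm, emission 460 nm; percent inhibition, IC50 from nonlinear regression over varying concentrations; SAHA control.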

[2] = Cytotoxicity against human HDF after 72 hrs by MTS-PMS assay; settings: HDF cells
Summary of the method: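 Dermal fibroblasts cultured in DMEM/F-12 with 40% FBS and 1% pen/strep; 5000 cells/well allowed to adhere 24 h at 37 °C, 5% CO2, then treated in triplicate at varying concentrations for 72 h. Antiproliferative readout by MTS–PMS; GI50 fitted by nonlinear regression; SAHA positive control.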

HCT-116 [3] = test: Cytotoxicity against human HCT116 cells after 96 hrs by MTS-PMS assay; type: functional
HuT78 = test: Cytotoxicity against human HUT78 cells after 72 hrs by MTS-PMS assay; type: functional
Summary of the method: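 HuT-78 maintained in Iscove's modified Dulbecco's medium, 20% FBS, 1% pen/strep, 1% L-glutamine; seeded in log phase at 50 000 cells/well, held 4 h at 37 °C, 5% CO2, then dosed in triplicate over a concentration range for 72 h. MTS–PMS readout; GI50 by nonlinear regression; SAHA positive control.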

[4] = target: T2, Protein deacetylase HDAC6 (Homo sapiens, UniProt Q9UBN7); test: Inhibition of human recombinant HDAC6 after 30 mins by fluorescence assay
T2 sequence (Q9UBN7 whole entry): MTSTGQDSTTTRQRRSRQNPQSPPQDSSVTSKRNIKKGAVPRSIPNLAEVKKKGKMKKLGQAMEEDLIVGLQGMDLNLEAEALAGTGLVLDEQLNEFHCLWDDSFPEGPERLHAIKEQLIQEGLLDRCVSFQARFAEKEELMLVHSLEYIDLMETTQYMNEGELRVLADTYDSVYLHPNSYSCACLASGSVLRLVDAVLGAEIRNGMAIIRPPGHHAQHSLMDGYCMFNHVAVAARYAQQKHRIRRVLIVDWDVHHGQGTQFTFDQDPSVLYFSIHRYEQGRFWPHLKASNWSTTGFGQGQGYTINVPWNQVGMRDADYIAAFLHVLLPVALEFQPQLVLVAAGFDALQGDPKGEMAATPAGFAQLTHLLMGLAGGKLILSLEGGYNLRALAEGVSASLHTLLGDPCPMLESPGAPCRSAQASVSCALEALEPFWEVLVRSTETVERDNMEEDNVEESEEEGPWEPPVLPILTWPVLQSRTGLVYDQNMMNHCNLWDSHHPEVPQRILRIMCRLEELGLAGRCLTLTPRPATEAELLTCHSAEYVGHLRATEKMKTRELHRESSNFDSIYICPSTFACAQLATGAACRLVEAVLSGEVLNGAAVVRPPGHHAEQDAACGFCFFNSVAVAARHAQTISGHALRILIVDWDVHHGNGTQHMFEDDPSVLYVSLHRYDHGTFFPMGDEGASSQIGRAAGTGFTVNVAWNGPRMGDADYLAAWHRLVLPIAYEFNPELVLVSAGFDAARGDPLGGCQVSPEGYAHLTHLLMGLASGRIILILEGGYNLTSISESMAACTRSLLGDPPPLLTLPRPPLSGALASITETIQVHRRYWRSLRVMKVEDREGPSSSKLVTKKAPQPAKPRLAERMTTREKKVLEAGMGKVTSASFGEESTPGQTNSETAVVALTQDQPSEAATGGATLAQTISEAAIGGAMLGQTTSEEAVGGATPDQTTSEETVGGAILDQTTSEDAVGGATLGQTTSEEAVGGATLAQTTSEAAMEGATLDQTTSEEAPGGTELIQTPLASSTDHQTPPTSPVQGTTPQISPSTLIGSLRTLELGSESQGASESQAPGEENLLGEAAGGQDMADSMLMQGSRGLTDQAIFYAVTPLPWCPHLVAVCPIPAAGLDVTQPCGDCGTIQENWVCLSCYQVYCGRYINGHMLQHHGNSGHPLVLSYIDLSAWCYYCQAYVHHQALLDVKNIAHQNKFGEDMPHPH

Histone deacetylase 4 [5] = target: T1, Histone deacetylase 4; test: Inhibition of human recombinant HDAC4 after 30 mins by fluorescence assay; summary of the method: as §1
Histone deacetylase 2 = Histone deacetylase 2 (Homo sapiens, UniProt Q92769); test: Inhibition of human recombinant HDAC2 after 30 mins by fluorescence assay
Sequence of Histone deacetylase 2 (Q92769 whole entry): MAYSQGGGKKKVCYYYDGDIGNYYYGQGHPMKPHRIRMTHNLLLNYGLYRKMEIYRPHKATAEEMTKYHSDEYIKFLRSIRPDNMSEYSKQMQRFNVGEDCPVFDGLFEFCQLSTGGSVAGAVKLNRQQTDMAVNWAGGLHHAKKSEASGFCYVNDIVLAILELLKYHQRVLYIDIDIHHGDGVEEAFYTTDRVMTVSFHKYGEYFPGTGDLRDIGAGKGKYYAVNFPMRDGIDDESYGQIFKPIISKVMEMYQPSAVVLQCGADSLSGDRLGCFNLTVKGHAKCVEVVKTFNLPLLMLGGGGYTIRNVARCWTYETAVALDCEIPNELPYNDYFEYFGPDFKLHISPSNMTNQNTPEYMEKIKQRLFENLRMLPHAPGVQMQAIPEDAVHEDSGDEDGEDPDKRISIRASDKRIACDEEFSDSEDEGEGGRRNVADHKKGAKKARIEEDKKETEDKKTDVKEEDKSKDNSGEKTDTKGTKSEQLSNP

HCT-116 [6] = test: Ratio of IC50 for human HCT116 cells to IC50 for human HUT78 cells; type: functional

T1 sequence (P56524 whole entry): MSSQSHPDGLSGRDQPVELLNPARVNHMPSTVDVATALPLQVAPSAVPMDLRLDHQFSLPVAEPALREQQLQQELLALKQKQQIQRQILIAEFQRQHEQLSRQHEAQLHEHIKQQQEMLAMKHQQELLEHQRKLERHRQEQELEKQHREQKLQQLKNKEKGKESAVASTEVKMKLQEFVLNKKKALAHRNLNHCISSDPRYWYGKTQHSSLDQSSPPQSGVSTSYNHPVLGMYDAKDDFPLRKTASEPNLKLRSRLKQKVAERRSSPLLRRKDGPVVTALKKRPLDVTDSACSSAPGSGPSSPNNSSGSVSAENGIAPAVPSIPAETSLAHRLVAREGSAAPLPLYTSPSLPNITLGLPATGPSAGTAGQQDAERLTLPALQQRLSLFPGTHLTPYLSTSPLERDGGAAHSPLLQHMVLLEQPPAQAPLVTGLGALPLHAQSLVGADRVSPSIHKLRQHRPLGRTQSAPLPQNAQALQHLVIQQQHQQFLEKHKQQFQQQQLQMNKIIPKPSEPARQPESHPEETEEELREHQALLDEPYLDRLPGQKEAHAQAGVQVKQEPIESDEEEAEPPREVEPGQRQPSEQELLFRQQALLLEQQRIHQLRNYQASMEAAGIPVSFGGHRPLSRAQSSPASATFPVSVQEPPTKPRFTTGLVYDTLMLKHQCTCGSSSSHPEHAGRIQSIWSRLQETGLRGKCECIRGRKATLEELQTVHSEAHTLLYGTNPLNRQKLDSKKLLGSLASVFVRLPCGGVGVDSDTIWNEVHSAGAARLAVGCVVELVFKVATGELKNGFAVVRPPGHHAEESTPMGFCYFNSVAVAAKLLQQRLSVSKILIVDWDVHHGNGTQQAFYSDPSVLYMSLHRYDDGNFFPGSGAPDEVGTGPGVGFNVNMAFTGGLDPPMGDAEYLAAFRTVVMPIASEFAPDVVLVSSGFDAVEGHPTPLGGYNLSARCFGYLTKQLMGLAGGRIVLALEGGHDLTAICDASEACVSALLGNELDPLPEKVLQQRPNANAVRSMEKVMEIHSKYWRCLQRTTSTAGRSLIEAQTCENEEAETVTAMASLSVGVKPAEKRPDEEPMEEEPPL

SMILES	inhibition (Histone deacetylase 4 [1])	GI50 at 72 h [2] [µM]	GI50 (HCT-116 [3]; Homo sapiens, HCT-116, 96 h) [µM]	GI50 (HuT78; Homo sapiens, HuT78, 72 h) [nM]	pIC50 [4]	pIC50 (Histone deacetylase 4 [5])	pIC50 (Histone deacetylase 2)	Ratio IC50 (HCT-116 [6])	GI50 (HCT-116 [3]) [µM]	GI50 (HuT78) [nM]
O=C(CCCC(=O)NCCc1ccccc1)NO	Active	> 100	2.3	700	6.41	< 6.00	8.46			
CCOC(=O)NCCCC(=O)NCCc1ccccc1	Active	> 100	28.3	1300	6.36	< 6.00	9.95 and 9.92	20	29.4	1400

From ChEMBL document CHEMBL3085682, “Santacruzamate A, a potent and selective histone deacetylase inhibitor from the Panamanian marine cyanobacterium cf. Symploca sp” (J Nat Prod, 2013)
